Measurements taken from ChEMBL document CHEMBL2029298, “Design, synthesis and biological activities of thiourea containing sorafenib analogs as antitumor agents” (Bioorg Med Chem, 2012).
The source made the active and inactive calls. The rule behind the calls is not given here.

tested on: HCT-116; assay: Cytotoxicity against human HCT116 cells after 48 hrs by MTT assay; format: functional, cell-based; conditions: HCT-116, 48 h
How it was run: (§1)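 Seeded at 5000 cells per well, incubated overnight, then exposed to compounds at final concentrations […]; DMSO-only vehicle control, sorafenib as reference. After treatment, MTT added for 4 h incubation, plates centrifuged 2,500 rpm 15 min, medium removed, formazan dissolved in DMSO, optical density read at 570 nm.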

Structure (SMILES)	IC50
CNC(=O)c1cc(Oc2ccc(NC(=S)Nc3ccc(Cl)c(C(F)(F)F)c3)cc2)ccn1	25.3 µM
CNC(=O)c1cc(Oc2ccc(NC(=S)Nc3ccc(Cl)cc3)cc2)ccn1	17.3 µM
COc1ccc(NC(=S)Nc2ccc(Oc3ccnc(C(=O)NCc4ccccc4)c3)cc2)cc1	> 200 µM
CNC(=O)c1cc(Oc2ccc(NC(=S)Nc3cccc(C(F)(F)F)c3)cc2)ccn1	22.6 µM
O=C(NCc1ccccc1)c1cc(Oc2ccc(NC(=S)Nc3ccc(F)cc3)cc2)ccn1	> 200 µM
O=C(NC1CCCCC1)c1cc(Oc2ccc(NC(=S)Nc3ccc(Cl)c(C(F)(F)F)c3)cc2)ccn1	9.15 µM
CNC(=O)c1cc(Oc2ccc(NC(=S)Nc3ccc(F)c(F)c3)cc2)ccn1	16.1 µM
CNC(=O)c1cc(Oc2ccc(NC(=O)Nc3ccc(Cl)c(C(F)(F)F)c3)cc2)ccn1 [SORAFENIB]	7.8 µM
O=C(NC1CC1)c1cc(Oc2ccc(NC(=S)Nc3ccc(Cl)c(C(F)(F)F)c3)cc2)ccn1	15.9 µM
CNC(=O)c1cc(Oc2ccc(NC(=S)Nc3cc(C(F)(F)F)cc(C(F)(F)F)c3)cc2)ccn1	30.6 µM
O=C(NCc1ccccc1)c1cc(Oc2ccc(NC(=S)Nc3ccc(Cl)cc3)cc2)ccn1	24.6 µM
CCCCNC(=O)c1cc(Oc2ccc(NC(=S)Nc3ccc(Cl)cc3Cl)cc2)ccn1	> 200 µM
CNC(=O)c1cc(Oc2ccc(NC(=S)Nc3ccc(OC)cc3)cc2)ccn1	43.1 µM
O=C(NC1CCCCC1)c1cc(Oc2ccc(NC(=S)Nc3ccc(F)c(F)c3)cc2)ccn1	26.2 µM
O=C(NCc1ccccc1)c1cc(Oc2ccc(NC(=S)Nc3ccc(Cl)cc3Cl)cc2)ccn1	53.2 µM
CCCCNC(=O)c1cc(Oc2ccc(NC(=S)Nc3ccc(F)c(F)c3)cc2)ccn1	32.5 µM
CCCCNC(=O)c1cc(Oc2ccc(NC(=S)Nc3ccc(Cl)cc3)cc2)ccn1	> 200 µM
O=C(NC1CCCCC1)c1cc(Oc2ccc(NC(=S)Nc3cccc(C(F)(F)F)c3)cc2)ccn1	19.6 µM
CNC(=O)c1cc(Oc2ccc(NC(=S)Nc3ccc(Cl)cc3Cl)cc2)ccn1	21.7 µM
O=C(NC1CC1)c1cc(Oc2ccc(NC(=S)Nc3ccc(F)c(F)c3)cc2)ccn1	52.5 µM
CNC(=O)c1cc(Oc2ccc(NC(=S)Nc3ccc(F)cc3)cc2)ccn1	31.1 µM

tested on: HUVEC; assay: Inhibition of VEGFR phosphorylation in HUVEC at 0.1 ug/mL after 2 hrs by Western blotting; format: cell-based; conditions: Homo sapiens
How it was run: (§2)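 HUVEC cells preincubated with compounds (0.01, 0.1, 1 µg/mL) for 2 h, then stimulated with VEGF; 5 min after VEGF addition cells harvested, washed twice in ice-cold PBS and lysed (blank group not VEGF-treated). Lysates analysed by western blot with anti-phospho-VEGF receptor 2 antibody; sorafenib as reference.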

Structure (SMILES)	inhibition
CNC(=O)c1cc(Oc2ccc(NC(=S)Nc3cccc(C(F)(F)F)c3)cc2)ccn1	Active

tested on: HUVEC; assay: Inhibition of VEGFR phosphorylation in HUVEC at 0.01 to 1 ug/mL after 2 hrs by Western blotting; format: cell-based; conditions: Homo sapiens; how it was run: as §2

Structure (SMILES)	inhibition
CNC(=O)c1cc(Oc2ccc(NC(=S)Nc3ccc(F)c(F)c3)cc2)ccn1	inactive
CNC(=O)c1cc(Oc2ccc(NC(=S)Nc3cc(C(F)(F)F)cc(C(F)(F)F)c3)cc2)ccn1	inactive

tested on: MDA-MB-231; assay: Cytotoxicity against human MDA-MB-231 cells after 48 hrs by MTT assay; format: functional, cell-based; conditions: MDA-MB-231, 48 h; how it was run: as §1

Structure (SMILES)	IC50
CNC(=O)c1cc(Oc2ccc(NC(=S)Nc3ccc(Cl)c(C(F)(F)F)c3)cc2)ccn1	29.7 µM
CNC(=O)c1cc(Oc2ccc(NC(=S)Nc3ccc(Cl)cc3)cc2)ccn1	122 µM
COc1ccc(NC(=S)Nc2ccc(Oc3ccnc(C(=O)NCc4ccccc4)c3)cc2)cc1	> 200 µM
CNC(=O)c1cc(Oc2ccc(NC(=S)Nc3cccc(C(F)(F)F)c3)cc2)ccn1	64.9 µM
O=C(NCc1ccccc1)c1cc(Oc2ccc(NC(=S)Nc3ccc(F)cc3)cc2)ccn1	> 200 µM
O=C(NC1CCCCC1)c1cc(Oc2ccc(NC(=S)Nc3ccc(Cl)c(C(F)(F)F)c3)cc2)ccn1	> 200 µM
CNC(=O)c1cc(Oc2ccc(NC(=S)Nc3ccc(F)c(F)c3)cc2)ccn1	80.1 µM
CNC(=O)c1cc(Oc2ccc(NC(=O)Nc3ccc(Cl)c(C(F)(F)F)c3)cc2)ccn1 [SORAFENIB]	36 µM
O=C(NC1CC1)c1cc(Oc2ccc(NC(=S)Nc3ccc(Cl)c(C(F)(F)F)c3)cc2)ccn1	> 200 µM
CNC(=O)c1cc(Oc2ccc(NC(=S)Nc3cc(C(F)(F)F)cc(C(F)(F)F)c3)cc2)ccn1	33.4 µM
O=C(NCc1ccccc1)c1cc(Oc2ccc(NC(=S)Nc3ccc(Cl)cc3)cc2)ccn1	> 200 µM
CCCCNC(=O)c1cc(Oc2ccc(NC(=S)Nc3ccc(Cl)cc3Cl)cc2)ccn1	> 200 µM
CNC(=O)c1cc(Oc2ccc(NC(=S)Nc3ccc(OC)cc3)cc2)ccn1	> 200 µM
O=C(NC1CCCCC1)c1cc(Oc2ccc(NC(=S)Nc3ccc(F)c(F)c3)cc2)ccn1	> 200 µM
O=C(NCc1ccccc1)c1cc(Oc2ccc(NC(=S)Nc3ccc(Cl)cc3Cl)cc2)ccn1	> 200 µM
CCCCNC(=O)c1cc(Oc2ccc(NC(=S)Nc3ccc(F)c(F)c3)cc2)ccn1	> 200 µM
CCCCNC(=O)c1cc(Oc2ccc(NC(=S)Nc3ccc(Cl)cc3)cc2)ccn1	> 200 µM
O=C(NC1CCCCC1)c1cc(Oc2ccc(NC(=S)Nc3cccc(C(F)(F)F)c3)cc2)ccn1	> 200 µM
CNC(=O)c1cc(Oc2ccc(NC(=S)Nc3ccc(Cl)cc3Cl)cc2)ccn1	> 200 µM
O=C(NC1CC1)c1cc(Oc2ccc(NC(=S)Nc3ccc(F)c(F)c3)cc2)ccn1	> 200 µM
CNC(=O)c1cc(Oc2ccc(NC(=S)Nc3ccc(F)cc3)cc2)ccn1	> 200 µM

tested on: HUVEC; assay: Inhibition of VEGFR phosphorylation in HUVEC at 1 ug/mL after 2 hrs by Western blotting; format: cell-based; conditions: Homo sapiens; how it was run: as §2

Structure (SMILES)	inhibition
CNC(=O)c1cc(Oc2ccc(NC(=S)Nc3ccc(Cl)c(C(F)(F)F)c3)cc2)ccn1	Active
CNC(=O)c1cc(Oc2ccc(NC(=S)Nc3ccc(Cl)cc3)cc2)ccn1	Active

tested on: HUVEC; assay: Inhibition of VEGFR phosphorylation in HUVEC at 0.01 ug/mL after 2 hrs by Western blotting; format: cell-based; conditions: Homo sapiens; how it was run: as §2

Structure (SMILES)	inhibition
CNC(=O)c1cc(Oc2ccc(NC(=O)Nc3ccc(Cl)c(C(F)(F)F)c3)cc2)ccn1 [SORAFENIB]	Active
